In ChEMBL document CHEMBL4138249, “Structure-activity analysis of CJ-15,801 analogues that interact with Plasmodium falciparum pantothenate kinase and inhibit parasite proliferation” (Eur J Med Chem, 2018):
The source made the active and inactive calls. No cut-off for these calls is given here.

What was measured:
[1] = tested on: Plasmodium falciparum; test: Ratio of IC50 for Plasmodium falciparum 3D7 infected in human erythrocytes in presence of 100 uM pantothenate to IC50 for Plasmodium falciparum 3D7 infected in human erythrocytes in presence of 1 uM pantothenate; format: functional
Procedure, shortened: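 Paired 96 h proliferation assays with parasites in medium containing 100 μM versus 1 μM pantothenate. Fold-increase = IC50 at 100 μM pantothenate divided by IC50 at 1 μM. Two independent experiments in triplicate; error is range/2.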

[2] = tested on: Plasmodium falciparum; test: Antimalarial activity against Plasmodium falciparum 3D7 infected in human erythrocytes after 96 hrs in presence of 1 uM pantothenate by SYBR green fluorescence-based method; format: functional, organism-based; conditions: 3D7, 96 h
Procedure, shortened: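 Blood-stage parasites cultured 96 h in medium with 1 μM pantothenate across a range of compound concentrations; IC50 is the concentration giving 50% inhibition of proliferation. Each experiment run in triplicate, 2–7 independent experiments; mean ± range/2 (n = 2) or SEM (n = 3–7).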

[3] = biological target: T1, Pantothenate kinase, putative (Plasmodium falciparum (isolate 3D7)) (UniProt Q8ILP4); test: Inhibition of pantothenate kinase in Plasmodium falciparum 3D7 trophozoites at 100 uM using [14C]pantothenate as substrate after 15 to 60 mins by TopCount scintillation counting method relative to control
T1 sequence (whole entry): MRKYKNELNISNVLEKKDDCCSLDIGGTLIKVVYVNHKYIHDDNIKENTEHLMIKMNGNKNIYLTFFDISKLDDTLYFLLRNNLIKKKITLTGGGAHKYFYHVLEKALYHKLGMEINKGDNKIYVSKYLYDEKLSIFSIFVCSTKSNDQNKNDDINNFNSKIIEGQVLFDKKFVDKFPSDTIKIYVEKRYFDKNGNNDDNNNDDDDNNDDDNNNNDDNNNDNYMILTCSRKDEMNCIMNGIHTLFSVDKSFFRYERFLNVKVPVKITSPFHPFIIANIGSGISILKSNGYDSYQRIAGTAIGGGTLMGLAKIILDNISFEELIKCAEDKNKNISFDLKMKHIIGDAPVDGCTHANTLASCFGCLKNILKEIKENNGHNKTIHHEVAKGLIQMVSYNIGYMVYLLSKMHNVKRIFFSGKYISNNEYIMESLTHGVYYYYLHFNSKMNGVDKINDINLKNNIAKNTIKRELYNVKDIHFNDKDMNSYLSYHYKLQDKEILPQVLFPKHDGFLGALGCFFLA
Procedure, shortened: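 [14C]Pantothenate phosphorylation by PanK in P. falciparum lysate with compound at 100 μM. Pantothenate was 1.8 μM for R-compounds and 1 μM for S-compounds. Incubation period was pre-set within the linear range; percent inhibition versus DMSO-only controls. 3–8 experiments in duplicate, SEM.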

[4] = Drug metabolism in human erythrocytes infected with Plasmodium falciparum 3D7 trophozoites assessed as esterase-mediated compound hydrolysis at 1 mM after 3 hrs by 1H-13C-HSQC NMR analysis; format: ADME, cell-based; conditions: 1000 µM
Procedure, shortened: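 Infected erythrocytes (>95% parasitemia) incubated 3 h with 13C3-labelled or unlabelled compound. Metabolites were extracted from about 2 × 10^8 parasites and analysed by 1H-13C HSQC in D2O with 200 μM TSP as shift reference. Two independent experiments.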

[5] = Cytotoxicity against human WI38 cells assessed as inhibition of cell proliferation at 100 uM after 48 hrs by CellTiter-Glo assay relative to control; format: cell-based, WI-38
Procedure, shortened: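 WI-38 proliferation measured over 48 h with compound at 100 μM; percent inhibition reported.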

[6] = biological target: T1, Pantothenate kinase, putative (Plasmodium falciparum (isolate 3D7)); test: Inhibition of pantothenate kinase in Plasmodium falciparum 3D7 trophozoites at 1 to 100 uM using [14C]pantothenate as substrate after 15 mins by TopCount scintillation counting method
Procedure, shortened: (§1)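 PanK activity in P. falciparum lysate with 1.8 μM [14C]pantothenate and increasing compound concentrations, 15 min incubation within the linear range. Percent inhibition from [14C]pantothenate phosphorylated versus no compound. 2–5 experiments in duplicate; mean ± range/2 or SEM.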

[7] = Selectivity index, ratio of cytotoxic concentration for HEK293 cells to IC50 for Plasmodium falciparum 3D7 infected in human erythrocytes in presence of 1 uM pantothenate; format: toxicity, cell-based; conditions: read-out: Selectivity Index
[8] = Selectivity index, ratio of cytotoxic concentration for human WI38 cells to IC50 for Plasmodium falciparum 3D7 infected in human erythrocytes in presence of 1 uM pantothenate; format: toxicity, cell-based; conditions: read-out: Selectivity Index
[9] = Cytotoxicity against HEK293 cells assessed as inhibition of cell proliferation at 100 uM after 96 hrs by CellTiter-Glo assay relative to control; format: cell-based; conditions: human
Procedure, shortened: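 HEK-293 proliferation measured over 96 h with compound at 100 μM; percent inhibition reported.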

[10] = Cysteine reactivity at pH 7.4 after 2 hrs by 1H NMR analysis; format: physicochemical; conditions: pH 7.4, 2 h
Procedure, shortened: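 Compound mixed with glutathione or L-cysteine at pH 7.4 and monitored by NMR for 2 h. The first spectrum was acquired 15 min after mixing. N-ethylmaleimide served as a reactive Michael acceptor reference.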

[11] = biological target: T2, Pantothenate kinase, putative (Plasmodium falciparum (isolate 3D7), UniProt Q8ILP4); test: Inhibition of pantothenate kinase in Plasmodium falciparum 3D7 trophozoites using [14C]pantothenate as substrate after 15 mins by TopCount scintillation counting method; procedure, shortened: as §1
T2 sequence (Q8ILP4 whole entry): T1 sequence (whole entry)

SMILES	Ratio IC50 [1]	IC50 [2]	inhibition [3]	Drug metabolism [4]	inhibition at 48 h, 100 µM [5]	inhibition [6]	selectivity ratio [7]	selectivity ratio [8]	inhibition at 96 h, 100 µM [9]	Drug metabolism [10]	IC50 [11]
CCOC(=O)/C=C/N1CCCCCCC1=O	1	93 µM	inactive	–	–	–	–	–	–	–	–
CCOC(=O)/C=C/NC(=O)c1cccnc1	–	> 200 µM	inactive	–	–	–	–	–	–	–	–
CC(C)(CO)[C@@H](O)C(=O)N/[13CH]=[13CH]/[13C](=O)OCc1ccccc1	–	–	–	Metabolite_Notdetected	–	–	–	–	–	–	–
CCOC(=O)/C=C/N1CCCCCCCC1=O	1.4	61 µM	inactive	–	–	–	–	–	–	–	–
CCOC(=O)/C=C/NC(=O)[C@H](O)C(C)(C)CO	>1.3	159 µM	> 90%	–	36%	Active	> 0.6	> 0.6	-5%	–	–
COC(=O)/C=C/NC(=O)[C@@H](O)C(C)(C)CO	–	> 100 µM	< 25%	–	-18%	–	–	–	-2%	–	–
CCOC(=O)/C=C\NC(=O)[C@@H](O)C(C)(C)CO	–	> 100 µM	< 25%	–	-6%	–	–	–	-6%	–	–
CC(C)(C)OC(=O)/C=C/NC(=O)[C@@H](O)C(C)(C)CO	–	> 100 µM	< 25%	–	14%	–	–	–	-8%	–	–
CCOC(=O)/C(C)=C/NC(=O)c1ccccc1	1	120 µM	inactive	–	–	–	–	–	–	–	–
CC(C)(CO)[C@H](O)C(=O)N/C=C\C(=O)O	–	> 100 µM	< 25%	–	-19%	–	–	–	-11%	–	–
CCOC(=O)/C(C)=C/NC(=O)[C@H](O)C(C)(C)CO	–	> 200 µM	Active	–	–	inactive	–	–	–	–	–
CCOC(=O)/C=C/NC(=O)[C@@H](O)C(C)(C)CO	–	> 100 µM	< 25%	–	-6%	–	–	–	-9%	–	–
COC(=O)/C=C/NC(=O)[C@H](O)C(C)(C)CO	–	> 200 µM	> 90%	–	4%	Active	–	–	0%	–	–
CCOC(=O)/C=C/NC(=O)[C@@H]1OC(C)(C)OCC1(C)C	0.9	144 µM	inactive	–	–	–	–	–	–	–	–
CCOC(=O)/C=C/N1CCCCCC1=O	0.9	181 µM	inactive	–	–	–	–	–	–	–	–
CC(C)(C)OC(=O)/C=C/NC(=O)[C@H](O)C(C)(C)CO	3.1	42 µM	> 90%	–	0%	Active	> 2	> 2	-1%	–	–
CC(C)(CO)[C@@H](O)C(=O)N/C=C\C(=O)O	–	> 200 µM	< 25%	–	–	–	–	–	–	–	–
CCOC(=O)/C=C\NC(=O)[C@H](O)C(C)(C)CO	–	> 200 µM	< 25%	–	1%	–	–	–	-6%	–	–
CC(C)(CO)[C@H](O)C(=O)N/C=C/C(=O)O	–	> 100 µM	< 25%	–	17%	–	–	–	-10%	–	–
CCOC(=O)/C=C/NC(=O)c1ccccc1	1	158 µM	inactive	–	–	–	–	–	–	–	–
CC(C)(CO)[C@H](O)C(=O)N/C=C\C(=O)OCc1ccccc1	–	> 100 µM	< 25%	–	-2%	–	–	–	-7%	–	–
CC(C)(C)OC(=O)/C=C\NC(=O)[C@@H](O)C(C)(C)CO	–	> 100 µM	< 25%	–	26%	–	–	–	-11%	–	–
CC(C)(CO)[C@@H](O)C(=O)N/C=C/C(=O)OCc1ccccc1	>7.7	13 µM	> 90%	–	19%	–	> 8	> 8	5%	Metabolite_Notdetected	0.14 µM
COC(=O)/C=C\NC(=O)[C@@H](O)C(C)(C)CO	–	> 100 µM	< 25%	–	-20%	–	–	–	-12%	–	–
CC(C)(C)OC(=O)/C=C\NC(=O)[C@H](O)C(C)(C)CO	1	39 µM	< 25%	–	-14%	–	–	–	-9%	–	–
CC(C)(CO)[C@@H](O)C(=O)N/[13CH]=[13CH]/[13C](=O)O	–	–	–	Metabolite_Detected	–	–	–	–	–	–	–
CC(C)(CO)[C@H](O)C(=O)N/C=C/C(=O)OCc1ccccc1	–	> 100 µM	< 25%	–	19%	–	–	–	-6%	–	–
COC(=O)/C=C\NC(=O)[C@H](O)C(C)(C)CO	–	> 200 µM	< 25%	–	–	–	–	–	–	–	–
CCOC(=O)/C(C)=C/NC(=O)[C@@H]1OC(C)(C)OCC1(C)C	1	93 µM	inactive	–	–	–	–	–	–	–	–
CC(C)(CO)[C@@H](O)C(=O)N/C=C\C(=O)OCc1ccccc1	0.9	89 µM	< 25%	–	4%	–	–	–	7%	–	–
